Consider ten compounds from ChEMBL document CHEMBL4706573, “Synthesis and evaluation of thiophene based small molecules as potent inhibitors of Mycobacterium tuberculosis” (Eur J Med Chem, 2020).

The structures appear in SMILES notation. Active and inactive are the calls of the source. The calls are words filed in the database; no cut-off is given here.

The test relates to Mycobacterium tuberculosis. The test can be described thus: Antimycobacterial activity against INH-resistant Mycobacterium tuberculosis mc2497 after 10 to 14 days. The settings on record: time 10-14 day. It is filed as functional, organism-based. The essentials: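 MIC99 determined in whole cells, tested in triplicate with INH as the positive control. Strains were wild-type, pMV306, pMV306-pks13 and INH-resistant mc2 497. Susceptibility was scored relative to the parental strain: S where the MIC99 was at most 2x the parental MIC99.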
Take `COC(=O)c1cc(-c2ccc(F)cc2)sc1NC(=O)CCl`: the result was inactive.

In the case of `COC(=O)c1cc(-c2ccc(C(F)(F)F)cc2)sc1NC(=O)CCl`, the outcome was inactive.

For the compound `COC(=O)c1ccsc1NC(=O)CCl`, the result was inactive.

Consider `NNC(=O)c1ccncc1` [ISONIAZID], for which the outcome was inactive.

As to `COC(=O)c1cc(-c2cc(F)cc(F)c2)sc1NC(=O)CCl`, the result was inactive.

`CCOC(=O)c1cc(-c2ccccc2)sc1NC(=O)CBr`: the result was inactive.

Regarding `COC(=O)c1cc(-c2cccc(F)c2)sc1NC(=O)CCl`, the result was inactive.

For `COC(=O)c1cc(-c2cc3ccccc3s2)sc1NC(=O)CCl`, the outcome was inactive.

In the case of `CO[C@H]1/C=C/O[C@@]2(C)Oc3c(C)c(O)c4c(O)c(c(/C=N/N5CCN(C)CC5)c(O)c4c3C2=O)NC(=O)/C(C)=C\C=C\[C@H](C)[C@H](O)[C@@H](C)[C@@H](O)[C@@H](C)[C@H](OC(C)=O)[C@@H]1C` [RIFAMPIN], the result was Active.

`COC(=O)c1cc(-c2ccccc2)sc1NC(=O)CCl`: the outcome was inactive.
